Hits are enriched below; roughly 2.3% of the tested compounds scored in any of these assays.
V1R ag counter: agonists of human V1a receptor, primary screen, counter-screen for OXTR agonist project, fluorescence, CHO-V1R cells | Vasopressin V1a receptor (Homo sapiens), P37288 | Fluo-8 calcium fluorescence, agonist mode; 0% DMSO, 100% 3 nM vasopressin | activation, % at 3 µM | 0.25% of 320,000 active | AID 2797, 2010;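 active = activation above the mean activation of all tested compounds plus 3 SD, per screening run, cut at about 20% in these data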;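 note: signal is peak over basal fluorescence ratio across a 100 second FLIPR read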
Target sequence (P37288 whole entry, looked up): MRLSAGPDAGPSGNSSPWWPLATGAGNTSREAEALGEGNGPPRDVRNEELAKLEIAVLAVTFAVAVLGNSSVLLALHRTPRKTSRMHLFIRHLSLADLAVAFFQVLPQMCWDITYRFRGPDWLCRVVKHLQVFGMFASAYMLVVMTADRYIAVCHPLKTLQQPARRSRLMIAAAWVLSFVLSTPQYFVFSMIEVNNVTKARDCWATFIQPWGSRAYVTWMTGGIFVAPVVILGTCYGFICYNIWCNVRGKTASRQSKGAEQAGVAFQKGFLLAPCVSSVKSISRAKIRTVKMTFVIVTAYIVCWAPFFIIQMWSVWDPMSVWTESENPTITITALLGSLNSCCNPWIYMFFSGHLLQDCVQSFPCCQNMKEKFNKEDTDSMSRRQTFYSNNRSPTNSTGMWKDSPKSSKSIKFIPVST
TAAR1 agonist: human TAAR1 agonists, primary screen, Fluo-8 calcium fluorescence, CHO RD-HGA16 cells. Trace amine-associated receptor 1 (Homo sapiens), Q96RJ0. vehicle wells 0%, saturating PEA agonist 100%. activation, % at 3 µM. 0.99% of 360,000 active. AID 624467, 2012;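 active = activation above the mean activation of all test compounds in the run plus 3 SD, cut at about 38% in these data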
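System: CHO RD-HGA16 cells carrying human TAAR1 plus Gα16; Incubation: 17-24 h seeding, 75 min 37 °C dye, 30 min RT; Measured by: Fluo-8 fluorescence, 5 s baseline then 140 s kinetic read; Control set: DMSO and PEA EC100; Replication: single well for each compound.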
OXTR potentiator: human OXTR potentiators, primary screen, fluorescence, CHO-OTR cells, Fluo-8 calcium; Oxytocin receptor (Homo sapiens), P30559; Fluo-8 calcium fluorescence, potentiator mode; 0% = oxytocin EC15, 100% = EC100; activation, % at 3 µM; 0.061% of 320,000 active; AID 2445, 2010;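 active = activation above that plate's cutoff, the mean activation of tested compounds plus 3 SD, cut at about 6.6% in these data, passing the limit was not always enough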
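Assay system: CHO cell line stably expressing human OTR. Reagent: EC15 oxytocin agonist. Dosing: single dose, 3.0 µM nominal final compound concentration. Timing: compound 6 min at room temperature before oxytocin, 100 s read. Signal: kinetic Fluo-8 calcium fluorescence. Controls: oxytocin EC15 low and EC100 high.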
TAAR1 antag: human TAAR1 antagonists, primary screen, Fluo-8 calcium fluorescence, CHO RD-HGA16 cells; Trace amine-associated receptor 1 (Homo sapiens), Q96RJ0; antagonist; inhibition, % at 3 µM; 1.5% of 360,000 active; AID 624466, 2012;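 active = inhibition above a per-plate cutoff, the mean inhibition of test compounds on that plate plus 3 SD, cut at about 49% in these data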
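Test system: hTAAR1-expressing CHO RD-HGA16 cells, Gα16-coupled; Probe or stimulus: EC80 β-phenethylamine stimulus; Compound dosing: single nominal final test compound concentration of 3 µM; Timing: 140 s kinetic read after compound, 140 s after agonist; Signal: Fluo-8 calcium-sensitive fluorescence; Measure: % inhibition of agonist calcium response; Controls: DMSO and EC80 PEA controls.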
OXTR agonist: human OXTR agonists, primary screen, fluorescence, CHO-OTR cells, Fluo-8 calcium | Fluo-8 calcium fluorescence; normalized: DMSO 0%, oxytocin 100% | Oxytocin receptor (Homo sapiens), P30559 | activation, % at 3 µM | 0.32% of 320,000 active;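 active = activation above the mean of all tested compounds plus 3 SD, cutoff set per screening run, cut at about 20% in these data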;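 note: peak over basal fluorescence ratio from a 100 s FLIPR kinetic read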
TAAR1 nonsel count: nonselective antagonists in TAAR1 counter-screen cells, counter-screen for hTAAR1 antagonist project, cell-based, fluorescence, calcium; shares compounds with TAAR1 antag; counterscreen cell line, antagonist mode; inhibition, % at 3 µM; 77% of 2,400 active; in the data active = inhibition above about 22%;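 note: CHO-Ga16 host cells stimulated with ATP at an EC80 level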
TAAR1 ant conf: human TAAR1 antagonists, retest of hits, confirmation, cell-based, fluorescence; shares compounds with TAAR1 antag; TAAR1-expressing cells, fluorescence antagonist read-out; inhibition, % at 3 µM; 40% of 2,400 active; AID 651785, 2012; in the data active = inhibition above about 49%;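 note: CHO-Ga16 host cells challenged with agonist PEA near its EC80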
Ga16 ag counter: calcium activation in Ga16-expressing cells, counter-screen for TAAR1 antagonist project, cell-based, fluorescence. 18% of 2,400 active. AID 651953, 2012. activation, % at 3 µM. agonist counterscreen. shares compounds with TAAR1 antag; in the data active = activation above about 12%
TAAR1 ag count: TAAR1 activation by candidate antagonists – cell-based, fluorescence, counter-screen for TAAR1 antagonist project. shares compounds with TAAR1 antag. 2% of 2,400 active. AID 651955, 2012. activation, % at 3 µM. hTAAR1 cell line, agonist mode; in the data active = activation above about 37%;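 note: CHO cells stably expressing TAAR1 with calcium dye readout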
Each line names hits and unclear results; the compound was inactive in the other large screens (follow-up assays come after a bar, where shown).

CCOC(=O)CCNC(=O)N1CCCC(C(=O)c2cc(C)c(OC)c(C)c2)C1 (configuration not stated)	none
N#CCc1ccc(OCCCN2CCC(C(O)(c3ccccc3)c3ccccc3)CC2)cc1	none (no result: V1R ag counter, OXTR potentiator, OXTR agonist)
O=C(CCC(=O)c1cccs1)NCCc1ccc(F)cc1	TAAR1 antag 66 | TAAR1 nonsel count inactive | TAAR1 ant conf 80 | Ga16 ag counter inactive | TAAR1 ag count 54
CCC1(c2ccccc2)ON(c2c(Br)cccc2Br)C1=O (configuration not stated)	none
C/C(=N\NC(=O)c1ccccc1OCCOc1ccccc1)c1ccccc1F	TAAR1 antag 60 (no result: V1R ag counter, OXTR potentiator, OXTR agonist) | TAAR1 nonsel count inactive | TAAR1 ant conf inactive | Ga16 ag counter inactive | TAAR1 ag count inactive
NC(=O)c1cccc(Nc2nc(C(N)CCc3ccccc3)cs2)n1 (configuration not stated)	none (no result: V1R ag counter, OXTR potentiator, OXTR agonist)
O=C(c1cc(-c2ccccc2Cl)nc2ccccc12)N1CCC1	none
Cc1cc(C)c(NC(=O)COC(=O)c2ccc([N+](=O)[O-])s2)c(C)c1	none
ClC(=C\c1ccccc1)/C=N/N1CCN(c2ccccn2)CC1	none
CN(C)c1ccc(Nc2nc(N)c([N+](=O)[O-])c(N3CCOCC3)n2)cc1	TAAR1 antag 54 | TAAR1 nonsel count 22 | TAAR1 ant conf inactive | Ga16 ag counter inactive | TAAR1 ag count inactive
COc1ccc(C(=O)NC(=S)NNC(=O)c2ccc(NC(=O)C(C)C)cc2)cc1	none
COC(=O)C1=C(C)N(C)C(=NCc2ccc3c(c2)OCO3)NC1c1cccc(F)c1 (configuration not stated)	none (no result: V1R ag counter, OXTR potentiator, OXTR agonist)
CCCC[C@@H]1CNCCN1CCc1cc(C(F)(F)F)cc(C(F)(F)F)c1	none
Cc1ccc(-c2cc(C(=O)N3CCN(c4ccc(O)cc4)CC3)c3ccccc3n2)cc1	TAAR1 antag 65 | TAAR1 nonsel count 35 | TAAR1 ant conf inactive | Ga16 ag counter inactive | TAAR1 ag count inactive
O=C(CSc1nnc(-c2ccc(Cl)cc2)n1-c1ccc(Cl)cc1)N/N=C/c1ccco1	TAAR1 antag 78 | TAAR1 nonsel count 27 | TAAR1 ant conf 54 | Ga16 ag counter inactive | TAAR1 ag count inactive
COc1ccc(N2CCN(C(=O)c3cc4c(C)nc5ccccc5c4o3)CC2)cc1	TAAR1 antag 62 | TAAR1 nonsel count 37 | TAAR1 ant conf 51 | Ga16 ag counter 12 | TAAR1 ag count inactive
COc1ccc(-c2nc(SCC(=O)Nc3nccs3)c(-c3ccc(Cl)cc3)[nH]2)cc1	TAAR1 antag 68 | TAAR1 nonsel count 45 | TAAR1 ant conf 59 | Ga16 ag counter inactive | TAAR1 ag count inactive
Cc1c(C(=O)Nc2ccc3c(c2)OCO3)sc2nc(-c3ccccc3)cn12	TAAR1 antag 85 | TAAR1 nonsel count 44 | TAAR1 ant conf 63 | Ga16 ag counter 12 | TAAR1 ag count inactive
CC1CCc2c(sc3nc(C4CC4)nc(N4CCN(C(=O)c5ccco5)CC4)c23)C1 (configuration not stated)	TAAR1 antag 58 | TAAR1 nonsel count inactive | TAAR1 ant conf inactive | Ga16 ag counter inactive | TAAR1 ag count inactive

High-throughput results from PubChem.
